ChEMBL document CHEMBL5705890, “Antitumor activity of an allosteric inhibitor of centromere-associated protein-E” (Proc Natl Acad Sci U S A, 2010)

Tests used:
[1] = system: HuT78; assay: Anticancer activity against human HuT78 cells assessed as cell doubling measured for 72 hrs by DAPI staining based analysis; assay type: functional
[2] = system: NCI-H2170; assay: Anticancer activity against human NCI-H2170 cells assessed as cell growth inhibition measured after 72 hrs by DAPI staining based analysis; assay type: functional
[3] = system: NCI/ADR-RES; assay: Anticancer activity against human NCI/ADR-RES cells assessed as cell growth inhibition measured after 72 hrs by DAPI staining based analysis; assay type: functional
[4] = system: MX1; assay: Antitumor activity against human MX1 cells in xenograft model assessed as difference between median time to endpoint time of treated versus control group at 125 mg/kg; assay type: functional
[5] = system: Malme-3M; assay: Anticancer activity against human Malme-3M cells assessed as cell doubling measured for 72 hrs by DAPI staining based analysis; assay type: functional
[6] = system: COLO 320DM; assay: Anticancer activity against human COLO 320DM cells assessed as cell growth inhibition measured after 72 hrs by DAPI staining based analysis; assay type: functional
How it was run: (§1)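 Cells were seeded, and DNA content at 24 h after seeding (T0) was read by imaging of fixed, DAPI-stained cells. Cells were then exposed to a range of drug concentrations for a further 72 h (T72) and DNA content was read again. T72 values were normalized to T0, and GI50 was taken from curve fits as the concentration giving 50% growth inhibition relative to T0 and Ymax.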

[7] = biological target: Centromere-associated protein E (Homo sapiens, UniProt Q02224); assay: Uncompetitive binding affinity to C-terminal 6-his-tagged CENP-E (2 to 340 residues)(unknown origin) expressed in Escherichia coli BL21(DE3) assessed as apparent inhibition constant in presence of ATP; conditions: read-out: Ki(app)
Centromere-associated protein E (Homo sapiens, UniProt Q02224), sequence (Q02224 whole entry, the tested form may be a part): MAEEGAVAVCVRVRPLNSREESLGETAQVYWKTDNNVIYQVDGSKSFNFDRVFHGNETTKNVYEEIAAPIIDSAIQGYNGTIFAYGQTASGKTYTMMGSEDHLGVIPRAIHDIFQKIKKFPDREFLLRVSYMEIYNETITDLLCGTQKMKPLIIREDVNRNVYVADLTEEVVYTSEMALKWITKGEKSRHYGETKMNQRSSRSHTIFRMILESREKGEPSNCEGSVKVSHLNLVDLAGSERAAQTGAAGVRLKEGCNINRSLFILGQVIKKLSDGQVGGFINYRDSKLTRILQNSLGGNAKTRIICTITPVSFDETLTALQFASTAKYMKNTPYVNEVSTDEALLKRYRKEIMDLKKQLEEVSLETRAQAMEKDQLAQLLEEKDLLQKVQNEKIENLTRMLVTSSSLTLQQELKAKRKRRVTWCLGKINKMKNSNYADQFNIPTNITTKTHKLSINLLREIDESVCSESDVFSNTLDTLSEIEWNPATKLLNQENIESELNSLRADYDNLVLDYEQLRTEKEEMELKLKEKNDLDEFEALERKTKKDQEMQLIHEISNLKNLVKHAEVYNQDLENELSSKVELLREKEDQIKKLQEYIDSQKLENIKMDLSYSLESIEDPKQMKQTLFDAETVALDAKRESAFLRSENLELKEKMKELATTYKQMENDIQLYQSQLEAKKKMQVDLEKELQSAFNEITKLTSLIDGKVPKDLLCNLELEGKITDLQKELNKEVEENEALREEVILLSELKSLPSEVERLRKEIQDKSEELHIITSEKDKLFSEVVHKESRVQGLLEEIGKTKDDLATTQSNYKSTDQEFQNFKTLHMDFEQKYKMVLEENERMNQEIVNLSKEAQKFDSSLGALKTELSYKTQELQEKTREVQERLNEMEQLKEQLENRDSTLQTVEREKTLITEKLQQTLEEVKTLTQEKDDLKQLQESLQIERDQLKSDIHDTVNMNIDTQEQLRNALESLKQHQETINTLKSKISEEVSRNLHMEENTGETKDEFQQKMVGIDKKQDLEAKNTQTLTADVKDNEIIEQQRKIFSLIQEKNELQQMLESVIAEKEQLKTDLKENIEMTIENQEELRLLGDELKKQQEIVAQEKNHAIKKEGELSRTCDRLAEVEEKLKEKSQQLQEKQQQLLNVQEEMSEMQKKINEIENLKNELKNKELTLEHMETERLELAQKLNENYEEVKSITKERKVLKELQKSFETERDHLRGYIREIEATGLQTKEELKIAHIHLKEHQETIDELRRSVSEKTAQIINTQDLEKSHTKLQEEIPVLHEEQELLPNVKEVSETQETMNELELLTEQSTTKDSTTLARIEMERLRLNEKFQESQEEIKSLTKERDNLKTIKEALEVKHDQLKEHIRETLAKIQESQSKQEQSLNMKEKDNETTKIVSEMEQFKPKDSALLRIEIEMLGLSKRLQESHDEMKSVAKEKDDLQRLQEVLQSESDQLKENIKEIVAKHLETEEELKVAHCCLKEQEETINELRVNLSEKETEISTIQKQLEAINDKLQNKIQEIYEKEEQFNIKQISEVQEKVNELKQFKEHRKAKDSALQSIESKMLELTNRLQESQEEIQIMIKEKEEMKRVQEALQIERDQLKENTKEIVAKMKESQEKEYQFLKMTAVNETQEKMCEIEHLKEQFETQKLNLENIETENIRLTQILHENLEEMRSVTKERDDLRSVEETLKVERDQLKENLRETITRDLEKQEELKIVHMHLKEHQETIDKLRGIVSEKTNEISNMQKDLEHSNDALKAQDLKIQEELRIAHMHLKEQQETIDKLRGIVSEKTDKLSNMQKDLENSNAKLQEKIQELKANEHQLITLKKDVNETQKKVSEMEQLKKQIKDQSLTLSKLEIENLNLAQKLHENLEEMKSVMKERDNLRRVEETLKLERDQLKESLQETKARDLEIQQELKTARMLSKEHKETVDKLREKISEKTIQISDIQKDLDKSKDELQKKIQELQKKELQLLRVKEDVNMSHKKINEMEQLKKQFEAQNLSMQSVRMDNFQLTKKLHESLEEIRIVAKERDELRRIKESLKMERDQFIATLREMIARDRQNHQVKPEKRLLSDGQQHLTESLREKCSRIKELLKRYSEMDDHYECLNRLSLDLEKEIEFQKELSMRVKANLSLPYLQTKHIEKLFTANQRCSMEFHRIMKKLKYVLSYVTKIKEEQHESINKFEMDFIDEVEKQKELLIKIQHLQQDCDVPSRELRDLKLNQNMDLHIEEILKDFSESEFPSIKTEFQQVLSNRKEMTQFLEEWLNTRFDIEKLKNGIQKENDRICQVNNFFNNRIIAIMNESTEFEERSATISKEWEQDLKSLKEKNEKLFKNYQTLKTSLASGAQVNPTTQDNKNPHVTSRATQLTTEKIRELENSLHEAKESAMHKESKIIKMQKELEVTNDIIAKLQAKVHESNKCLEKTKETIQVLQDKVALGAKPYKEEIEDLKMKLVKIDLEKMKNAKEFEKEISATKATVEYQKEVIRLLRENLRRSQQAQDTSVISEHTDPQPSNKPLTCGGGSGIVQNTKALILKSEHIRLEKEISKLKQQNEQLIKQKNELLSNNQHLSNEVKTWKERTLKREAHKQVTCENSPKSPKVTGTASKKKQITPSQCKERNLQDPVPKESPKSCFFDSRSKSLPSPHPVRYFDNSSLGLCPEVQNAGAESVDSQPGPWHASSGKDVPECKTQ

[8] = system: NCI-H520; assay: Anticancer activity against human NCI-H520 cells assessed as cell growth inhibition measured after 72 hrs by DAPI staining based analysis; assay type: functional
[9] = system: DLD-1; assay: Anticancer activity against human DLD-1 cells assessed as cell doubling measured for 72 hrs by DAPI staining based analysis; assay type: functional
[10] = system: HCT-116; assay: Antitumor activity against human HCT-116 cells in xenograft model assessed as tumor growth delay at 125 mg/kg relative to control; assay type: functional
[11] = system: NCI-H2122; assay: Anticancer activity against human NCI-H2122 cells assessed as cell growth inhibition measured after 72 hrs by DAPI staining based analysis; assay type: functional
[12] = system: NCI-H596; assay: Anticancer activity against human NCI-H596 cells assessed as cell doubling measured for 72 hrs by DAPI staining based analysis; assay type: functional
[13] = system: A549; assay: Antitumor activity against human A549 cells in xenograft model assessed as tumor growth delay at 125 mg/kg relative to control; assay type: functional
[14] = Anticancer activity against human CML-T1 cells assessed as cell doubling measured for 72 hrs by DAPI staining based analysis; assay type: functional
[15] = system: 639-V; assay: Anticancer activity against human 639-V cells assessed as cell doubling measured for 72 hrs by DAPI staining based analysis; assay type: functional
[16] = Anticancer activity against human C4-1 cells assessed as cell growth inhibition measured after 72 hrs by DAPI staining based analysis; assay type: functional; how it was run: as §1
[17] = system: SNU-5; assay: Anticancer activity against human SNU-5 cells assessed as cell doubling measured for 72 hrs by DAPI staining based analysis; assay type: functional
[18] = Anticancer activity against human A7 cells assessed as cell doubling measured for 72 hrs by DAPI staining based analysis; assay type: functional
[19] = system: C-33-A; assay: Anticancer activity against human C-33-A cells assessed as cell growth inhibition measured after 72 hrs by DAPI staining based analysis; assay type: functional; how it was run: as §1
[20] = system: CAL-62; assay: Anticancer activity against human CAL-62 cells assessed as cell growth inhibition measured after 72 hrs by DAPI staining based analysis; assay type: functional; how it was run: as §1
[21] = system: G-401; assay: Anticancer activity against human G-401 cells assessed as cell doubling measured for 72 hrs by DAPI staining based analysis; assay type: functional
[22] = system: NCI-H2052; assay: Anticancer activity against human NCI-H2052 cells assessed as cell doubling measured for 72 hrs by DAPI staining based analysis; assay type: functional
[23] = system: HT-1080; assay: Anticancer activity against human HT-1080 cells assessed as cell doubling measured for 72 hrs by DAPI staining based analysis; assay type: functional
[24] = system: SW756; assay: Anticancer activity against human SW756 cells assessed as cell growth inhibition measured after 72 hrs by DAPI staining based analysis; assay type: functional
[25] = biological target: Centromere-associated protein E (Homo sapiens, UniProt Q02224, T183A); assay: Binding affinity to human CENP-E T183A mutant assessed as inhibition constant
Centromere-associated protein E (Homo sapiens, UniProt Q02224, T183A), sequence (Q02224 whole entry T183A): as the sequence (Q02224 whole entry, the tested form may be a part) above, with T183A counted along it

[26] = system: BT-474; assay: Anticancer activity against human BT-474 cells assessed as cell growth inhibition measured after 72 hrs by DAPI staining based analysis; assay type: functional; how it was run: as §1
[27] = system: CHL-1; assay: Anticancer activity against human CHL-1 cells assessed as cell doubling measured for 72 hrs by DAPI staining based analysis; assay type: functional
[28] = system: D283 Med; assay: Anticancer activity against human D283 Med cells assessed as cell doubling measured for 72 hrs by DAPI staining based analysis; assay type: functional
[29] = system: OVCAR-8; assay: Anticancer activity against human OVCAR-8 cells assessed as cell doubling measured for 72 hrs by DAPI staining based analysis; assay type: functional
[30] = system: SK-LMS-1; assay: Anticancer activity against human SK-LMS-1 cells assessed as cell growth inhibition measured after 72 hrs by DAPI staining based analysis; assay type: functional
[31] = system: HOP-62; assay: Anticancer activity against human HOP-62 cells assessed as cell doubling measured for 72 hrs by DAPI staining based analysis; assay type: functional
[32] = system: NCI-H1299; assay: Anticancer activity against human NCI-H1299 cells assessed as cell growth inhibition measured after 72 hrs by DAPI staining based analysis; assay type: functional
[33] = system: M14; assay: Anticancer activity against human M14 cells assessed as cell doubling measured for 72 hrs by DAPI staining based analysis; assay type: functional
[34] = system: HuP-T4; assay: Anticancer activity against human HuP-T4 cells assessed as cell growth inhibition measured after 72 hrs by DAPI staining based analysis; assay type: functional
[35] = Anticancer activity against human RDES cells assessed as cell growth inhibition measured after 72 hrs by DAPI staining based analysis; assay type: functional; conditions: RD-ES
[36] = system: DBTRG-05MG; assay: Anticancer activity against human DBTRG-05MG cells assessed as cell growth inhibition measured after 72 hrs by DAPI staining based analysis; assay type: functional
How it was run: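 Cells seeded, DAPI-stained DNA content of fixed cells read by imaging 24 h after seeding (T0), and again after a further 72 h exposure to a range of drug concentrations (T72). T72 values were normalized to T0. Curve fits gave the concentration producing 50% growth inhibition relative to T0 and Ymax (GI50).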

[37] = system: SK-UT-1; assay: Anticancer activity against human SK-UT-1 cells assessed as cell growth inhibition measured after 72 hrs by DAPI staining based analysis; assay type: functional
[38] = system: RL; assay: Anticancer activity against human RL cells assessed as cell doubling measured for 72 hrs by DAPI staining based analysis; assay type: functional
[39] = system: YAPC; assay: Anticancer activity against human YAPC cells assessed as cell growth inhibition measured after 72 hrs by DAPI staining based analysis; assay type: functional
[40] = system: SCC-4; assay: Anticancer activity against human SCC-4 cells assessed as cell doubling measured for 72 hrs by DAPI staining based analysis; assay type: functional
[41] = system: NCI/ADR-RES; assay: Anticancer activity against human NCI/ADR-RES cells assessed as cell doubling measured for 72 hrs by DAPI staining based analysis; assay type: functional

SMILES: CC(C)Oc1ccc(C(=O)N[C@H](CNC(=O)CN(C)C)Cc2ccc(-c3cn4cccc([C@H](C)O)c4n3)cc2)cc1Cl [GSK-923295A]
- Activity [1]: 2.89
- GI50 [2]: 25 nM
- GI50 [3]: 3960 nM
- Time [4]: 6.9 days
- Activity [5]: 1.18
- GI50 [6]: 306 nM
- Ki [7]: 3.2 nM
- GI50 [8]: 34 nM
- Activity [9]: 4.11
- Activity [10]: 37%
- GI50 [11]: 29 nM
- Activity [12]: 1.31
- Activity [13]: 73%
- Activity [14]: 2.88
- Activity [15]: 3.86
- GI50 [16]: 42 nM
- Activity [17]: 1.47
- Activity [18]: 2.17
- GI50 [19]: 47 nM
- GI50 [20]: 30 nM
- Activity [21]: 4.28
- Activity [22]: 2.09
- Activity [23]: 3.05
- GI50 [24]: 35 nM
- Ki [25]: 13 nM
- GI50 [26]: 110 nM
- Activity [27]: 3.27
- Activity [28]: 1.27
- Activity [29]: 3.26
- GI50 [30]: 30 nM
- Activity [31]: 1.82
- GI50 [32]: 52 nM
- Activity [33]: 2.27
- GI50 [34]: 158 nM
- GI50 [35]: 63 nM
- GI50 [36]: 17 nM
- GI50 [37]: 23 nM
- Activity [38]: 3.17
- GI50 [39]: 59 nM
- Activity [40]: 2.44
- Activity [41]: 2.47
